In the library only some 3.7% were active in any assay of this set; here they are far more common.
ROMK primary = ROMK potassium channel modulators, primary screen, cell-based, thallium flux, MLSMR library; ATP-sensitive inward rectifier potassium channel 1 (Homo sapiens), P48048; Tet-inducible ROMK, thallium flux fluorescence; actives lie on both sides; B-score at 10 µM; hit rate 2% among 130,000; AID 1918, 2009;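 active = signal ratio slope over the read window, or its plate-corrected B-score, at least 3 SD from the plate mean, either direction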;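 also: B-score of the F/F0 ratio slope over 7 to 12 s after thallium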
Target sequence (P48048 whole entry, looked up): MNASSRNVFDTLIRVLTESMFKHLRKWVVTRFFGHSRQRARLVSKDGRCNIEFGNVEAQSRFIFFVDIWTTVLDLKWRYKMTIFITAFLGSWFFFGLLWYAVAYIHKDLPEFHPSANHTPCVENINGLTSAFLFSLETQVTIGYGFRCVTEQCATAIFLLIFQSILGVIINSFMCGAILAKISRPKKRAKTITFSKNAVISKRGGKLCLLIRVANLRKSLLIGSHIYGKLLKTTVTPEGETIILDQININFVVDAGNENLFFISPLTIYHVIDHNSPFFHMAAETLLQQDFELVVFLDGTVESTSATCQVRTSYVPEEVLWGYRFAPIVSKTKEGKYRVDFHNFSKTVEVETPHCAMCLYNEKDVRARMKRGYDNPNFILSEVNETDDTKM
bCat nuc transl = modulators of beta-catenin nuclear translocation, primary screen, imaging, HeLa cells, immunofluorescence, high-content | nuclear translocation activity, % at 5 µM | hit rate 0.3% among 190,000 | AID 1665, 2009;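 active = nuclear translocation activity above 50% at 5 µM, with a well cell count of 50 or more; inconclusive = wells under 50 cells across six images, flagged as toxic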;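 also: per-cell ratio of nuclear to cytoplasmic median beta-catenin stain intensity; plate controls were DMSO negative control for no effect and GSK-3 inhibitor IX positive control for full effect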
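Technique: fluorescence imaging of beta-catenin antibody stain plus DAPI / Material: human HeLa cell line / Incubation: compound treatment 24 h, 37°C, 5% CO2 / Read-out basis: % activation of per-cell nuclear versus cytoplasmic median beta-catenin signal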
Cl transport mod = KCC2 cotransporter modulators, thallium flux, primary screen, cell-based, HEK293 KCC2, FluoZin-2 fluorescence, MLSMR; hit rate 2.2% among 190,000; KCC2 cells, thallium flux FluoZin-2 fluorescence; B-score of Tl+ flux slope (higher = more flux/activation; lower = inhibition) at 10 µM; Solute carrier family 12 member 5 (Homo sapiens), Q9H2X9; AID 1456, 2008;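 active = thallium flux slope and its plate-corrected score both differing from the plate sample mean at a set confidence after two filtering rounds, in either direction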;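 also: slope of fluorescence scaled to starting intensity during 10 to 20 s after thallium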
MT stabilize HCS = microtubule stabilizers in HeLa cells, primary screen, imaging, high-content imaging; HeLa tubulin immunostaining HCS, 24 h; share of cells brighter than vehicle mean+2SD; % tubulin-high responders, % at 10 µM; hit rate 0.83% among 200,000; AID 2205, 2009;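 active = plate Z-score above 3 for both tubulin-high and condensed-nucleus cell shares, with cell loss under 80%, at 10 µM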;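 also: anti alpha tubulin signal scored within the nucleus-defined area of each cell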
DTT redox prof = compounds producing H2O2 with reducing agent – biochemical, NIH compound library profiling, artefact control for MLSCN library redox annotation, primary screen. DTT-dependent redox cycling H2O2, phenol red/HRP absorbance; 100% = 100 µM peroxide control, 0% = buffer. hit rate 0.03% among 200,000. activation, % at 10 µM;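 active = activation of at least 50% relative to the plate's high and low controls in the primary single-dose screen; inactive = activation below 50%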;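 also: compound incubated with DTT at 0.8 mM final as the reducing agent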
ROMK retest = ROMK channel modulator hit retest, confirmation, cell-based, thallium flux, duplicate, resupplied hits | shares compounds with ROMK primary | hit rate 54% among 3,000 | normalized thallium flux (F/F0 slope) at 10 µM | fluorescence ratio; active compounds read low;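 active = Flux at 10 µM at least 3 SD below or above vehicle control mean in one or both replicates; inconclusive = no clear call, values can overlap the other calls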
Starred values were filed as active, the others as inactive; ? = inconclusive; · = no result given.

SMILES	ROMK primary	bCat nuc transl	Cl transport mod	MT stabilize HCS	DTT redox prof	ROMK retest
CCOC(=O)N1CCN(C(=O)CSCc2ccc(Br)cc2)CC1	·	0	-0.64	4	-1	·
CSc1nsc(SC)c1C(=O)N1CCN(S(=O)(=O)c2ccc(C)cc2)C1C (stereo not drawn)	·	1	-0.49	5	5	·
Cc1cc(C)c2c3c(sc2n1)C(=O)N(c1ccccc1)CC(=O)N3	·	2	2	·	·	·
O=C(O)CCCNc1ccc([N+](=O)[O-])c(NCCCC(=O)O)n1	0.14	1	0.44	2	0	·
CCOC(=O)CSc1nnc(CNc2ccc(Cl)cc2)n1Cc1ccccc1	-3.8*	-1	-3.2	4	0	0.063*
COc1cc(C(=O)OC2CSCC2NC(=O)c2ccccc2)cc(OC)c1OC (stereo not drawn)	-0.41	0	-0.91	4	0	·
Cn1c(C(=O)NCCCN2CCOCC2)cc2c(=O)n(C)c3ccccc3c21	·	·	-0.75	2	-1	·
CCOC(=O)N1CCC(n2c(SCC(=O)Nc3ccccc3OC)nc3ccccc3c2=O)CC1	-4.2*	-1	-1.6	1	1	0.065*
Cc1cccc(-c2nc(CSCC(=O)N3CCN(c4ccccn4)CC3)c(C)o2)c1	-4.3*	·	·	4	-5	0.053*
O=c1c2cc(Cl)ccc2nc(-c2ccc(Cl)c(Cl)c2)n1O	·	2	·	·	·	0.18*
Cc1ccc(S(=O)(=O)N2c3ccc(S(N)(=O)=O)cc3CC2C)cc1 (stereo not drawn)	0.29	-5	0.64	2	0	·
O=C(Cn1cnc2scc(-c3cccc([N+](=O)[O-])c3)c2c1=O)NCc1ccco1	-0.36	0	-0.42	2	-1	·
O=C(Cn1nnc(-c2ccccc2)n1)N/N=C/c1ccco1	-12*	-1	1.4	4	-1	0.072
CN1CCN(c2ccccc2NC(=O)c2ccc(-c3cccc([N+](=O)[O-])c3)o2)CC1	-2.4*	-1	-1	6	-1	0.059*
Cc1ccc(C(=O)Nc2ccc3cn[nH]c3c2)cc1S(=O)(=O)N1CCOCC1	-0.38	-1	0.24	6	-1	·
COc1cccc(C2=NOC(C(=O)NCc3ccco3)C2)c1 (stereo not drawn)	5*	·	·	10	0	0.081
Cc1cc(CNCc2c(C(=O)N3CCCCCCC3)nc3ccc(Cl)cn23)nn1C	1.9*	2	0.068	3	-1	0.081
CC(NCCC(c1ccccc1)c1ccccc1)c1ccccc1 (stereo not drawn)	-6.2*	·	0.61	4	0	0.046*
COc1cccc(-c2cc(C(=O)NCc3cccs3)no2)c1	-2.1*	1	-0.7	·	·	0.081
COc1cnc(-c2ccccn2)nc1Sc1ccc(C)cc1	-4.4*	3	·	3	0	?
COc1cc([N+](=O)[O-])ccc1N/C=C/C(=O)c1cccs1	·	6	-1.2	5	7	0.053*
O=C(CCC1CCCN(c2ncccn2)C1)NCc1ccc(F)c(F)c1 (stereo not drawn)	-0.18	0	-0.2	3	0	·
O=C(O)CCC(=O)Nc1nnc(C(F)(F)F)s1	·	-1	-0.064	3	3	·
Cc1ccc(C(=O)Nc2ccnc(-c3cccnc3)n2)cc1	4.6*	-1	0.5	1	0	0.11*
O=S(=O)(N/N=C\C=C\c1ccccc1)c1ccc(Cl)cc1	-0.81	0	0.3	2	2	·
SMILES	ROMK primary	bCat nuc transl	Cl transport mod	MT stabilize HCS	DTT redox prof	ROMK retest
CN(C)CCNC(=O)/C(=C/c1ccc(-c2cccc(Cl)c2)o1)NC(=O)c1ccccc1	-3.7*	8	-1.3	4	0	0.056*
COC(=O)C1=C(C)N(C)C(=O)NC1c1ccccc1 (stereo not drawn)	0.26	-4	·	7	-1	·
CCC(C)NC(=O)c1nc2c(nnn2Cc2ccccc2Cl)c(=O)[nH]1 (stereo not drawn)	-0.027	1	-3.1	2	0	·
CN(c1nc2nonc2nc1NC1CC1)C1CCOC1 (stereo not drawn)	1.1	0	0.19	3	0	·
Cc1ccc(CN2CCN(/N=C/c3cccs3)CC2)cc1	-0.1	-1	0.83	2	-1	·
Cc1c(N=NC2=C(O)CCCC2=O)c(=O)n(-c2ccccc2)n1C	-0.46	-5	0.66	2	-1	·
O=C(c1cccs1)c1no[n+]([O-])c1C(=O)c1cccs1	·	·	-3.7	3	2	0.028*
COCC1CCCN(Cc2nc(Cc3ccccc3)no2)C1 (stereo not drawn)	0.57*	-1	-0.28	5	-2	0.078
CCOC(=O)c1[nH]c(C)c(C(=O)N2CCc3ccccc32)c1C	3.2*	83*	-0.77	29*	1	0.082
Cn1nnnc1SCc1ccc(C(=O)Nc2nccs2)cc1	·	1	·	1	-1	·
CCOCC(=O)Nc1cc(C)on1	-0.1	-4	0.55	3	0	·
CCOC(=O)C1CCN(c2nc3c(C)cccn3c(=O)c2/C=C(\C#N)S(=O)(=O)c2ccccc2)CC1	·	0	-1	·	·	·
C=CCOC(=O)C1=C(C)NC(=O)NC1c1cn(-c2ccccc2)nc1-c1cccs1 (stereo not drawn)	-3*	0	-0.083	4	1	0.061*
c1ccc(Oc2nc(Oc3ccccc3)nc(N3CCOCC3)n2)cc1	-3.6*	-3	-1	6	1	?
CCCS(=O)(=O)N1CCC(C(=O)NCCCN2CCC(Cc3ccccc3)CC2)CC1	-4.3*	0	-1.7	1	0	0.077
CCOc1ccccc1/C=C(\C#N)C(=O)Nc1cccc(C(=O)O)c1	·	-1	-1.6	·	·	·
CC(C(=O)NC1CCCCC1)N1CCN(C)CC1 (stereo not drawn)	·	-1	0.18	·	·	·
CCCCOc1ccc(Br)cc1CSC(=N)N	-4*	9	-0.66	16	1	0.057*
CC12CC3CC(C)(C1)CC(Nc1nc(N4CCOCC4)nc4ccccc14)(C3)C2	·	0	0.25	·	·	·
COc1ccc(CNC(=O)C(C)N2C(=O)COc3ccc(C)cc32)c(OC)c1 (stereo not drawn)	·	0	-0.96	·	·	·
CCOC(=O)CSC1=C(C#N)C(c2ccccc2OCC)C(C#N)C(=O)N1 (stereo not drawn)	3.2*	2	-0.2	10	0	0.085
CCN(CC)c1ccc2cc(C#N)c(=O)oc2c1	·	2	·	3	-1	0.046*
COc1cc(/C=C2\SC(=S)N(NC(=O)c3cccnc3)C2=O)ccc1O	-4.2*	1	-2.3	·	·	0.058*
COc1cc(/C=N/NC(=O)c2sc3nc(C)cc(C)c3c2N)ccc1O	0.22	0	0.35	·	·	·

High-throughput results as filed in PubChem.
